Assay outcomes as filed in PubChem BioAssay.
OXTR ag = human OXTR agonists, primary screen, fluorescence, CHO-OTR cells, Fluo-8 calcium | activation, % at 3 µM | Fluo-8 calcium fluorescence; normalized: DMSO 0%, oxytocin 100% | Oxytocin receptor (Homo sapiens), P30559 | 320,000 compounds, 0.32% hits | AID 2435, 2010;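 active means activation above the mean of all tested compounds plus 3 SD, cutoff set per screening run, cut at about 20% in these data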;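 further: peak over basal fluorescence ratio from a 100 s FLIPR kinetic read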
OXTR potentiator = human OXTR potentiators, primary screen, fluorescence, CHO-OTR cells, Fluo-8 calcium; Oxytocin receptor (Homo sapiens), P30559; Fluo-8 calcium fluorescence, potentiator mode; 0% = oxytocin EC15, 100% = EC100; activation, % at 3 µM; 320,000 compounds, 0.061% hits; AID 2445, 2010;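 active means activation above that plate's cutoff, the mean activation of tested compounds plus 3 SD, cut at about 6.6% in these data, passing the limit was not always enough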;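 further: 100% uses oxytocin at 75 nM as the full agonist control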
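Material: human OTR in CHO cells. Compound: 3.0 µM, one dose. Timing: compound 6 min at room temperature before oxytocin, 100 s read. Evaluation: % activation of max/min ratio relative to oxytocin controls. Replication: single well per compound, singlicate. Signal: Fluo-8 calcium dye fluorescence.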
OX1R antag-1 = antagonists of human orexin 1 receptor (OX1R). Orexin/Hypocretin receptor type 1 (Homo sapiens), O43613. inhibition, % at 6.6 µM. OX1R-expressing cells, FRET antagonist read-out. 330,000 compounds, 1.8% hits; in the data active means inhibition mostly above about 38%, no sharp cut-off; inactive means mostly below about 40%;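 further: 0% = agonist challenge alone and 100% = reference antagonist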
CHO parental Ca = ATP-evoked calcium signal inhibitors, parental CHO, primary screen, counter-screen for OX1R antagonist project, cell-based, fluorescence, Fluo-8 calcium dye | parental CHO-K1, ATP-induced calcium, Fluo-8 fluorescence | inhibition, % at 5.6 µM | 330,000 compounds, 0.63% hits;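 active means inhibition above that plate's mean sample inhibition plus 3 SD, cut at about 26% in these data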;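 further: 0% = ATP-challenged DMSO wells and 100% = DMSO wells without ATP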
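Assay system – parental CHO cells · Reagent – ATP stimulus · Detection – intracellular calcium via Fluo-8 no-wash fluorescent dye · Evaluation – percent inhibition of ATP-evoked calcium rise, normalized to controls · Controls – ATP wells versus no-ATP DMSO wells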
OX1R antag-2 = OX1R (HCRTR1) antagonists, primary screen, fluorescence, CHO/OX1R cells, Fluo-8 calcium, orexin A. Fluo-8 calcium fluorescence. inhibition, % at 5 µM. 330,000 compounds, 0.43% hits;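 active means inhibition above its plate's threshold, mean inhibition of all tested compounds on the plate plus 3 SD, cut at about 37% in these data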;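 further: 0% = orexin A challenge wells and 100% = SB-334867-A antagonist wells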
V1R ag counter = agonists of human V1a receptor, primary screen, counter-screen for OXTR agonist project, fluorescence, CHO-V1R cells. Vasopressin V1a receptor (Homo sapiens), P37288. Fluo-8 calcium fluorescence, agonist mode; 0% DMSO, 100% 3 nM vasopressin. activation, % at 3 µM. 320,000 compounds, 0.25% hits. AID 2797, 2010;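 active means activation above the mean activation of all tested compounds plus 3 SD, per screening run, cut at about 20% in these data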;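 further: signal is peak over basal fluorescence ratio across a 100 second FLIPR read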
Target sequence (P37288 whole entry, looked up): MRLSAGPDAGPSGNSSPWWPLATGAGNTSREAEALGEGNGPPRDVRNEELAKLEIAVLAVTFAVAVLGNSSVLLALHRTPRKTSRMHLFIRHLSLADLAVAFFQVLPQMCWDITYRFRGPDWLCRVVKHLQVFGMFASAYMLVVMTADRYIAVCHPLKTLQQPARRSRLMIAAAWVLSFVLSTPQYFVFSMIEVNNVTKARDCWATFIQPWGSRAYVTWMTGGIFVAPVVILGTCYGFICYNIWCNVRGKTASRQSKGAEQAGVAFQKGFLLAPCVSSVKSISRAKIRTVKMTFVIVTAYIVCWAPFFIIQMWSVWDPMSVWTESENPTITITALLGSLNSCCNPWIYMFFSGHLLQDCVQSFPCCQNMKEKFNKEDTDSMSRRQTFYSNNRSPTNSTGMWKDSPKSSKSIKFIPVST
OX1R HTRF conf = OX1R (HCRTR1) antagonists, confirmation, cell-based, HTRF; shares compounds with OX1R antag-1; OX1R-expressing cells, HTRF antagonist assay; inhibition, % at 6.6 µM; 1,800 compounds, 49% hits; AID 492964, 2010; in the data active means inhibition above about 55%;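 further: CHO cells expressing OX1R stimulated with orexin A at about EC80; 0% = agonist challenge alone and 100% = reference antagonist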
CHO-K1 HTRF cnt = signal inhibition in parental CHO-K1 cells, counter-screen for OX1R antagonist project, cell-based, HTRF; shares compounds with OX1R antag-1; HTRF counterscreen; inhibition, % at 6.6 µM; 1,800 compounds, 48% hits; AID 493232, 2011; in the data active means inhibition above about 17%;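 further: 0% = agonist challenge with vehicle and 100% = vehicle alone without agonist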
* = called active by the depositor; . = not tested or not shown. Only some compounds are listed: those with a hit (about 2.7% of all), similar ones and a draw of the others.

SMILES | OXTR ag | OXTR potentiator | OX1R antag-1 | CHO parental Ca | OX1R antag-2 | V1R ag counter | OX1R HTRF conf | CHO-K1 HTRF cnt
CC1CC(=O)NN=C1c1ccc(N)c([N+](=O)[O-])c1 (stereo unspecified) | 0 | 0 | 83* | -11 | 2 | 1 | 34 | 29*
COc1ccc(-c2c(=O)n(OCc3nc4ccccc4[nH]3)c3ccccc3[n+]2[O-])cc1 | -1 | 1 | 40 | -6 | -33 | 0 | . | .
O=C1c2cccc3cccc(c23)C(=O)N1c1ccccn1 | -1 | 3 | 99* | -12 | -12 | -1 | 61* | 60*
CCN(C[C@H]1N[C@@](CC)(C(=O)OC)[C@H]2C(=O)N(C)C(=O)[C@@H]12)C(=O)c1ccc(C(C)(C)C)cc1 | -1 | 2 | 13 | -27 | -20 | 0 | . | .
COC(=O)CN1C(=O)N/C(=C/c2ccccc2OC)C1=O | -1 | -15 | 119* | -5 | -17 | 0 | 19 | 6
COCCNC(=O)c1cc2oc3ccccc3c2n1C | -1 | -15 | 14 | 4 | -14 | 1 | . | .
CCOc1ccc(CN(C)CC(=O)Nc2cccc(S(=O)(=O)N(C)c3ccccc3)c2)cc1 | -2 | -11 | 34 | -24 | -29 | 1 | . | .
CN(CCO)c1cc(N2CCC3(CC2)OCCO3)c2nonc2c1[N+](=O)[O-] | -1 | -9 | 129* | 7 | -4 | 0 | 60* | 56*
O=C(CC(Cc1ccccc1)C(=O)O)Nc1cccc(C(F)(F)F)c1 (stereo unspecified) | 0 | -3 | 3 | -1 | 4 | 1 | . | .
NC1=NC(=O)/C(=C\c2ccc(O)c([N+](=O)[O-])c2)S1 | -1 | -9 | 90* | -7 | 7 | 0 | 69* | 58*
CCN(Cc1ccncc1)C(=O)c1cc(COc2ccc(OC)cc2Cl)on1 | 2 | -9 | 13 | 0 | -4 | 7 | . | .
O=C(Oc1c(-c2ccccc2)oc2ccccc2c1=O)c1ccccc1 | -2 | -4 | 14 | -5 | -21 | -1 | . | .
O=c1[nH]c2cc([N+](=O)[O-])c(NCCO)c([N+](=O)[O-])c2[nH]1 | -1 | -11 | 124* | -7 | -19 | -1 | 89* | 96*
CCOC(=O)[C@H]1[C@H]2COc3ccc(OC)cc3[C@H]2N2C(=O)CNC(=O)[C@@]12C | 1 | 3 | 9 | -13 | -19 | 0 | . | .
NC(=O)c1ccc(Nc2ccc([N+](=O)[O-])cc2[N+](=O)[O-])cc1 | 2 | 2 | 107* | -9 | -4 | 2 | 42 | 54*
CN(C)C(CNC(=O)c1cc2ccccc2oc1=O)c1ccccc1 (stereo unspecified) | 0 | 2 | 92* | -7 | -37 | 2 | 35 | 43*
O=C(CNC(=O)c1ccccc1)N/N=C/c1ccc([N+](=O)[O-])o1 | -1 | -4 | 98* | -12 | -5 | -1 | 50 | 75*
CC(=O)Nc1ccc(S(=O)(=O)NC2(C(F)(F)F)NC(=O)N(Cc3ccccc3)C2=O)cc1 (stereo unspecified) | 1 | 10 | 27 | 3 | 7 | 1 | . | .
Cc1cc(S(=O)(=O)N2CCOCC2)ccc1NC(=O)c1ccc(F)cc1 | 1 | -4 | 15 | 16 | 17 | 2 | . | .
CCOC(=O)c1cnc(SCCc2ccccc2)nc1N | -2 | -18 | 18 | -5 | -37 | 0 | . | .
O=C(CSc1cccc[n+]1[O-])Nc1c(Br)cc([N+](=O)[O-])cc1Br | 0 | -9 | 118* | -15 | -3 | 1 | 40 | 54*
O=C(CSc1ncn[nH]1)Nc1c(Br)cc([N+](=O)[O-])cc1Br | 1 | -2 | 96* | -1 | -5 | 2 | 41 | 45*
CCN1CCN(C2=C(NS(=O)(=O)c3ccc(NC(C)=O)cc3)C(=O)c3ccccc3C2=O)CC1 | 0 | -11 | 94* | -18 | -12 | 0 | 59* | 104*
CCOc1ccc(Nc2ccc([N+](=O)[O-])c3nonc23)cc1 | 1 | -11 | 43 | 17 | -23 | 5 | . | .
Nc1cc(Cl)ccc1C(=O)OCC(=O)NC1CCCCCCC1 | -2 | 1 | 3 | -8 | -6 | -1 | . | .
SMILES | OXTR ag | OXTR potentiator | OX1R antag-1 | CHO parental Ca | OX1R antag-2 | V1R ag counter | OX1R HTRF conf | CHO-K1 HTRF cnt
COc1ccc(NC(C)=O)cc1NC(C)C(=O)Nc1ccc(S(=O)(=O)N2CCCCC2)cc1 (stereo unspecified) | -1 | 0 | 3 | -4 | -21 | 0 | . | .
CC(C)(C)C(=O)N1CCN(c2ccc(NC(=O)c3ccc([N+](=O)[O-])o3)cc2)CC1 | 6 | -8 | 78* | -1 | -12 | 9 | 30 | -12
O=Cc1cn[nH]c1-c1ccccc1 | 1 | 3 | 24 | 23 | -8 | 1 | . | .
CN1C(=O)C2C(c3ccc(N(C)C)cc3)=NN(Cc3ccccc3)C2C1=O (stereo unspecified) | -1 | -12 | 24 | 0 | -22 | -1 | . | .
CCN1CCN(C(=O)CCc2nnc(CCc3ccccc3OC)o2)[C@@H](C)C1=O | -1 | -11 | 11 | 4 | -6 | 1 | . | .
CCOC(=O)c1cc2c(=O)n3ccccc3nc2n(CCOC)c1=NC(=O)c1ccncc1 | 0 | -14 | 80* | -12 | -17 | 1 | 58* | 52*
CC(=O)N(c1ccc2oc(=O)sc2c1)S(=O)(=O)c1ccccc1 | 0 | -3 | 17 | 3 | -13 | 1 | . | .
COc1cccc(N2CCN(C(=O)CC(C)(C)CC3=NS(=O)(=O)c4ccccc4N3)CC2)c1 | 12 | -14 | 12 | 15 | -1 | 14 | . | .
CNc1c(C(=O)O)ccc2c1C(=O)c1ccccc1C2=O | -2 | -8 | 111* | -3 | 14 | -1 | 62* | 86*
CC(=O)Nc1cccc(-c2nc3ccccc3[nH]2)c1 | -1 | -9 | 14 | 13 | -15 | 0 | . | .
COc1ccc(NC(=O)CN(C)C(C)C(=O)NC(=O)NC2CCCCC2)cc1 (stereo unspecified) | 0 | 13 | 9 | -15 | -2 | 2 | . | .
COc1ccccc1N(CC(O)COc1ccc(C)cc1)S(=O)(=O)c1ccccc1 (stereo unspecified) | -2 | -16 | 78* | -15 | 16 | 0 | 91* | -1
Cc1cccc2nc(-c3cccc(NC(=O)c4ccc(Cl)cc4)c3)cn12 | -1 | -9 | 84* | -27 | -18 | -1 | 79* | 24*
